Measurements published in publication PMC12243159 (RSC Medicinal Chemistry, 2025).
“Also recorded” adds a separate entry of the source. Read-outs that look alike come from different tables or passages of the source.

Assays:
hCA XII = hCA XII (Homo sapiens, UniProt O43570); test: stopped-flow CO2 hydration assay, hCA XII; format: biochemical; conditions: for SI I/XII: ratio of KI hCA I to KI hCA XII
hCA II [1] = biological target: T1, hCA II (Homo sapiens, UniProt P00918); test: stopped-flow CO2 hydration assay, hCA II; format: biochemical
Summary of the method: (§1)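 Recombinant in-house enzyme, preincubated 15 min at room temperature with inhibitor. Inhibitor stock was 0.1 mM in water, diluted down to 0.01 nM. CO₂ (1.7–17 mM) hydration was followed by stopped-flow with 0.2 mM phenol red at 557 nm, in 20 mM HEPES pH 7.5 with 20 mM Na₂SO₄, over 10–100 s. Initial rates came from six traces and were corrected for the uncatalysed rate. Ki was obtained by non-linear least squares, mean of ≥3 measurements.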

hCA IX = hCA IX (Homo sapiens, UniProt Q16790); test: stopped-flow CO2 hydration assay, hCA IX; format: biochemical; conditions: for SI I/IX: ratio of KI hCA I to KI hCA IX; for SI II/IX: ratio of KI hCA II to KI hCA IX
hCA VI = hCA VI (Homo sapiens, UniProt P23280); test: stopped-flow CO2 hydration assay, hCA VI; format: biochemical
hCA II [2] = biological target: T1, hCA II; conditions: read-out: KI hCA II; stopped-flow hydration assay; values marked *; cited from earlier work
hCA I = hCA I (Homo sapiens, UniProt P00915); test: stopped-flow CO2 hydration assay, hCA I; format: biochemical
Summary of the method: as §1

[3] = test system: pancreatic epithelioid carcinoma PANC-1; test: cell proliferation, CCK-8 assay, PANC-1; format: cell-based; conditions: PANC-1 cells, 72 hours, hypoxic conditions
MDA-MB-231 cells = test: cell proliferation assay, cell counting by flow cytometry; format: cell-based, human; conditions: MDA-MB-231, 72 hours, hypoxic conditions
Summary of the method: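 MDA-MB-231 cells were grown in DMEM with 10% FBS, 1% penicillin/streptomycin and 1% glutamine, kept at low passage, and held under hypoxia (1% O₂, 5% CO₂). Cells were seeded at 10.000 per well and treated in 1% FBS with increasing compound concentrations for 72 h at 37 °C. They were then detached with trypsin/2 mM EDTA and counted by flow cytometry. Counts are given as % of untreated control (mean ± SEM) with IC₅₀.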

[4] = test system: non-small cell lung carcinoma A549; test: cell proliferation, CCK-8 assay, A549; format: cell-based; conditions: A549 cells, 72 hours, hypoxic conditions

hCA XII, sequence (O43570 25-354): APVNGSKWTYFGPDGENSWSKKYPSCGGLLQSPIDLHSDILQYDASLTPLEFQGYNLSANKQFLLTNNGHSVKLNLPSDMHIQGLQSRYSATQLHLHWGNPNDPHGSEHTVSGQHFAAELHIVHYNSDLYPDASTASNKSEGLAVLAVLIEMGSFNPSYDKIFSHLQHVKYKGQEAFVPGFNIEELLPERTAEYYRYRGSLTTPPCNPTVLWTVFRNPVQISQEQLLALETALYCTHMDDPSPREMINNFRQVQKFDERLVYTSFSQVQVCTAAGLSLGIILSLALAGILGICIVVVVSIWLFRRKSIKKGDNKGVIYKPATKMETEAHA
hCA I, sequence (P00915 whole entry): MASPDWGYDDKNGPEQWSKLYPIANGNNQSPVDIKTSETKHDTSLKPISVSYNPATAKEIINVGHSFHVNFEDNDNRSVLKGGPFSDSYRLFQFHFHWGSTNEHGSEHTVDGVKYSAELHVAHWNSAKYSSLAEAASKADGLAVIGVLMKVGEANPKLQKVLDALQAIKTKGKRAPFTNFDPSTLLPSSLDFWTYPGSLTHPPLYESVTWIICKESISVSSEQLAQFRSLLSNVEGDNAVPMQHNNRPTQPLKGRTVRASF
hCA VI, sequence (P23280 18-308): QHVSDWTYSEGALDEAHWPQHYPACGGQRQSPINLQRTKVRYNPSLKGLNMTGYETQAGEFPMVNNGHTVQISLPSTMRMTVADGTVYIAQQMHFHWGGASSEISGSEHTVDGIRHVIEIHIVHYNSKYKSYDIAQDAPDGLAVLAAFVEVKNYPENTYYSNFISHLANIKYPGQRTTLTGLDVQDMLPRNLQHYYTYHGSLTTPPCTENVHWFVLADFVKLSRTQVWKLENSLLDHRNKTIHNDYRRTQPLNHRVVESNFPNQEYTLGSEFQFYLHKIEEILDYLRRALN

| SI I/XII (hCA XII) | Ki (hCA II [1]) | Ki (hCA IX) | SI I/IX (hCA IX) | SI II/IX (hCA IX) | Ki (hCA VI) | Ki (hCA I) | Ki (hCA XII; KI hCA XII, stopped-flow hydration assay) | SI II/XII (hCA XII; ratio of KI hCA II to KI hCA XII) | Structure (SMILES) | Ki (hCA II [2]) | antiproliferative effect [3] | anti-proliferative effect (MDA-MB-231 cells) | antiproliferative effect [4] |
| --- | --- | --- | --- | --- | --- | --- | --- | --- | --- | --- | --- | --- | --- |
| 43.86 | 12.1 nM | 25.7 nM | 9.73 | 0.47 | 505 nM | 250 nM |  |  | Cc1cn([C@H]2C[C@H](N=[N+]=[N-])[C@@H](CO)O2)c(=O)[nH]c1=O [AZT, azidothymidine, reference compound] | 684 nM |  |  |  |
|  |  |  |  |  | 453 nM |  |  |  | C#Cc1cccc(Nc2ncnc3cc(OCCOC)c(OCCOC)cc23)c1 [ERL, erlotinib] | 3980 nM | displayed an antiproliferative effect | mild reduction of cell proliferation; also recorded: low efficacy | displayed an antiproliferative effect |
|  |  |  |  |  |  |  |  |  | NS(=O)(=O)c1ccc(NC(=O)Nc2ccc(F)cc2)cc1 [SLC-0111] |  | ineffective |  | ineffective |
| 10.0 | 32700 nM | 1880 nM | 0.51 | 17.4 |  | 957 nM | 95.2 nM | 344 | COCCOc1cc2ncnc(Nc3cccc(-c4cn(CCOCCOCCOCCOCCOCCNC(=S)NCCc5ccc(S(N)(=O)=O)cc5)nn4)c3)c2cc1OCCOC [compound 14d, 4-(22-(4-(3-((6,7-Bis(2-methoxyethoxy)quinazolin-4-yl)amino)phenyl)-1H-1,2,3-triazol-1-yl)-4-thioxo-8,11,14,17,20-pentaoxa-3,5-diazadocosyl)benzenesulfonamide] |  |  |  |  |
